Test results taken from ChEMBL document CHEMBL3286372, “Design, synthesis and structure-activity relationship of novel semi-synthetic flavonoids as antiproliferative agents” (2014).

Key:
COLO 205 = assay: Growth inhibition of human COLO205 cells after 48 hrs by coulter counting analysis; assay type: functional; details: COLO 205, 48 h
Outline: (§1)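 NCI five-dose screen at 0.01-100 µM, diluted from DMSO stocks in buffered saline (final DMSO <1%). Cells at 6×10^4 cells/ml in RPMI 1640 with 10% FBS, in duplicate wells, at 37 °C under 5% CO2 for 48 h. Cells diluted tenfold in saline and Coulter-counted. GI50, TGI and LC50 taken from log concentration-growth inhibition curves.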

[1] = target: Cyclin-dependent kinase 2/cyclin E1 (Homo sapiens) (UniProt P24864+P24941); assay: Inhibition of CDK2/Cyclin E1 (unknown origin) at 20 uM after 30 mins by scintillation counting analysis relative to control; assay type: protein-complex assay
Outline: (§2)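 Recombinant kinases, cloned, expressed and purified in-house. Radiometric ³³P-ATP assay with kinase at ~10-50 nM final and 1-5 µg peptide or protein substrate. Compound at 20 µM final, in duplicate. Reaction started by adding ATP, run 30 min at ambient temperature, then spotted on P81 phosphocellulose. Plates washed in 1% phosphoric acid and counted by scintillation. No-substrate blank subtracted. Result is mean % activity change versus DMSO control.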

NCI-H23 = assay: Growth inhibition of human NCI-H23 cells after 48 hrs by coulter counting analysis; assay type: functional; details: NCI-H23, 48 h
Outline: (§3)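 Five-dose NCI-60 follow-up, 0.01–100 µM, made from DMSO stock in buffered saline (final DMSO <1%), in duplicate wells. Cells in RPMI 1640 with 10% FBS at 6×10^4 cells/ml, 37 °C, 5% CO2, 48 h. Cells diluted tenfold in saline, Coulter-counted and corrected for dilution. GI50, TGI and LC50 taken from log concentration–percent growth curves.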

SK-MEL-28 = assay: Growth inhibition of human SK-MEL-28 cells after 48 hrs by coulter counting analysis; assay type: functional; details: SK-MEL-28, 48 h; outline: as §3
SN12C = assay: Growth inhibition of human SN12C cells after 48 hrs by coulter counting analysis; assay type: functional; outline: as §3
[2] = Growth inhibition of human SF539 cells after 48 hrs by coulter counting analysis; assay type: functional; details: SF-539, 48 h; outline: as §3
NCI-H522 = assay: Growth inhibition of human NCI-H522 cells after 48 hrs by coulter counting analysis; assay type: functional; details: NCI-H522, 48 h; outline: as §3
A498 = assay: Growth inhibition of human A498 cells after 48 hrs by coulter counting analysis; assay type: functional; details: A498, 48 h; outline: as §1
U-251 = assay: Growth inhibition of human U251 cells after 48 hrs by coulter counting analysis; assay type: functional; details: U-251, 48 h
Outline: (§4)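 NCI five-dose screen, 0.01-100 µM, from DMSO stocks diluted in buffer saline (final DMSO <1%). Cells grown in RPMI 1640 + 10% FBS, seeded at 6×10^4 cells/ml, in duplicate wells. Exposure 48 h at 37 °C, 5% CO2. Cells diluted 10-fold in saline and counted by Coulter counter. GI50 derived from log concentration–percent growth inhibition curves. Controls carried matching PBS/saline/DMSO.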

[3] = Growth inhibition of human HCT15 cells after 48 hrs by coulter counting analysis; assay type: functional; details: HCT-15, 48 h; outline: as §1
[4] = Growth inhibition of human NCI60 cells after 48 hrs by coulter counting analysis; assay type: functional; details: NCI60, 48 h
Outline: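 Five-dose screen (0.01-100 µM, DMSO-solubilized, under 1% DMSO final), cells in RPMI 1640 + 10% FBS at 6×10^4 cells/ml, duplicate wells, 37 °C, 5% CO2, 48 h. Cells then diluted tenfold in saline and counted by Coulter counter with dilution correction. Controls held buffer/saline/DMSO at matching dilutions. GI50 derived from log concentration-percent growth inhibition curves.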

[5] = Growth inhibition of human UACC257 cells after 48 hrs by coulter counting analysis; assay type: functional; details: UACC-257, 48 h; outline: as §4
Malme-3M = assay: Growth inhibition of human MALME-3M cells after 48 hrs by coulter counting analysis; assay type: functional; outline: as §1
NCI-H226 = assay: Growth inhibition of human NCI-H226 cells after 48 hrs by coulter counting analysis; assay type: functional; details: NCI-H226, 48 h; outline: as §3
[6] = target: Glycogen synthase kinase-3 beta (Homo sapiens) (UniProt P49841); assay: Inhibition of GSK-3beta (unknown origin) at 20 uM after 30 mins by scintillation counting analysis relative to control; outline: as §2
Chain of Glycogen synthase kinase-3 beta (Homo sapiens) (P49841 whole entry, looked up): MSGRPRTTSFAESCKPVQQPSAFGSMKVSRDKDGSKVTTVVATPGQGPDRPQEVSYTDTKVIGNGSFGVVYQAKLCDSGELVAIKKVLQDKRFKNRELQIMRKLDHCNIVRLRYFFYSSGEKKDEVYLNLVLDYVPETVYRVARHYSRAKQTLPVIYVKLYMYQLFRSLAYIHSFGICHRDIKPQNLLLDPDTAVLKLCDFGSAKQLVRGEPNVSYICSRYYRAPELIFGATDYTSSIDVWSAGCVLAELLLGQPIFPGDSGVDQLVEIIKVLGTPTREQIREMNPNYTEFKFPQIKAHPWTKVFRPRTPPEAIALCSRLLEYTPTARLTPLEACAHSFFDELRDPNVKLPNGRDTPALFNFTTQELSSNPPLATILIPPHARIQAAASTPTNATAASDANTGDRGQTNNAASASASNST

[7] = Growth inhibition of human OVCAR3 cells after 48 hrs by coulter counting analysis; assay type: functional; details: OVCAR-3, 48 h; outline: as §3
SF-268 = assay: Growth inhibition of human SF268 cells after 48 hrs by coulter counting analysis; assay type: functional; details: SF-268, 48 h; outline: as §3
HCT-116 = assay: Growth inhibition of human HCT116 cells after 48 hrs by coulter counting analysis; assay type: functional; details: HCT-116, 48 h; outline: as §1
ACHN = assay: Growth inhibition of human ACHN cells after 48 hrs by coulter counting analysis; assay type: functional; outline: as §1
[8] = Growth inhibition of human LOXIMVI cells after 48 hrs by coulter counting analysis; assay type: functional; details: LOX IMVI; outline: as §1
SK-MEL-2 = assay: Growth inhibition of human SK-MEL-2 cells after 48 hrs by coulter counting analysis; assay type: functional; details: SK-MEL-2, 48 h; outline: as §3
HOP-62 = assay: Growth inhibition of human HOP62 cells after 48 hrs by coulter counting analysis; assay type: functional; details: HOP-62, 48 h; outline: as §1
SW-620 = assay: Growth inhibition of human SW620 cells after 48 hrs by coulter counting analysis; assay type: functional; details: SW-620, 48 h; outline: as §3
T47D = assay: Growth inhibition of human T47D cells after 48 hrs by coulter counting analysis; assay type: functional; outline: as §3
PC-3 = assay: Growth inhibition of human PC3 cells after 48 hrs by coulter counting analysis; assay type: functional; details: PC-3, 48 h; outline: as §3
RPMI-8226 = assay: Growth inhibition of human RPMI8226 cells after 48 hrs by coulter counting analysis; assay type: functional; details: RPMI-8226, 48 h; outline: as §3
MDA-MB-435 = assay: Growth inhibition of human MDA-MB-435 cells after 48 hrs by coulter counting analysis; assay type: functional; details: MDA-MB-435, 48 h; outline: as §1
HT-29 = assay: Growth inhibition of human HT-29 cells after 48 hrs by coulter counting analysis; assay type: functional; details: HT-29, 48 h; outline: as §1
[9] = Growth inhibition of human EKVX cells after 48 hrs by coulter counting analysis; assay type: functional; outline: as §1
CAKI-1 = assay: Growth inhibition of human CAKI-1 cells after 48 hrs by coulter counting analysis; assay type: functional; details: CAKI-1, 48 h; outline: as §1
[10] = Growth inhibition of human SF295 cells after 48 hrs by coulter counting analysis; assay type: functional; details: SF-295, 48 h; outline: as §3
[11] = Growth inhibition of human HCC2998 cells after 48 hrs by coulter counting analysis; assay type: functional; details: HCC 2998, 48 h; outline: as §1
SK-MEL-5 = assay: Growth inhibition of human SK-MEL-5 cells after 48 hrs by coulter counting analysis; assay type: functional; details: SK-MEL-5, 48 h; outline: as §3
NCI-H460 = assay: Growth inhibition of human NCI-H460 cells after 48 hrs by coulter counting analysis; assay type: functional; details: NCI-H460, 48 h; outline: as §3
SNB-19 = assay: Growth inhibition of human SNB19 cells after 48 hrs by coulter counting analysis; assay type: functional; details: SNB-19, 48 h; outline: as §3

In the case of `C=CCc1c(O)c(C(=O)/C=C/c2ccc(Cl)cc2)c(OC)c2ccoc12`, the GI50 (COLO 205) is reported as 4.44 µM, the inhibition [1] is reported as 3% and the GI50 (NCI-H23) is reported as 2780 nM. It also gave a GI50 (SK-MEL-28) of 2320 nM, a GI50 (SN12C) of 4.96 µM and a GI50 [2] of 1790 nM. The GI50 (NCI-H522) was 1880 nM, the GI50 (A498) was 2770 nM and the GI50 (U-251) was 2300 nM. The GI50 [3] was 3.4 µM, the LC50 [4] was 37.1 µM and the TGI [4] was 11 µM. For the same compound, the GI50 [5] was 2390 nM, the GI50 (Malme-3M) was 2.74 µM and the GI50 (NCI-H226) was 1520 nM. The inhibition [6] was 80%, the GI50 [7] was 1970 nM and the GI50 (SF-268) was 3.25 µM. For the same compound, the GI50 (HCT-116) was 2740 nM, the GI50 (ACHN) was 2.31 µM and the GI50 [8] was 1630 nM. For the same compound, the GI50 (SK-MEL-2) was 3.97 µM, the GI50 (HOP-62) was 2.31 µM and the GI50 (SW-620) was 2560 nM. The GI50 (T47D) was 3.29 µM, the GI50 (PC-3) was 3.81 µM and the GI50 (RPMI-8226) was 3040 nM. It also gave a GI50 (MDA-MB-435) of 2060 nM, a GI50 (HT-29) of 1890 nM and a GI50 [9] of 7.23 µM. It also gave a GI50 (CAKI-1) of 2610 nM, a GI50 [10] of 2770 nM and a GI50 [11] of 1790 nM. It also gave a GI50 (SK-MEL-5) of 2070 nM, a GI50 (NCI-H460) of 3200 nM and a GI50 (SNB-19) of 2850 nM.
In the case of `C=CCc1c(O)c(C(=O)/C=C/c2ccccc2)c(OC)c2ccoc12`, the GI50 (COLO 205) is reported as 5.96 µM, the inhibition [1] is reported as 0% and the GI50 (NCI-H23) is reported as 2520 nM. It also gave a GI50 (SK-MEL-28) of 2490 nM, a GI50 (SN12C) of 3.79 µM and a GI50 [2] of 1710 nM. The GI50 (NCI-H522) was 2150 nM, the GI50 (A498) was 1740 nM and the GI50 (U-251) was 2360 nM. The GI50 [3] was 2.91 µM, the LC50 [4] was 41.7 µM and the TGI [4] was 11.2 µM. For the same compound, the GI50 [5] was 2560 nM, the GI50 (Malme-3M) was 5.8 µM and the GI50 (NCI-H226) was 1480 nM. For the same compound, the inhibition [6] was 38%, the GI50 [7] was 2460 nM and the GI50 (SF-268) was 2.8 µM. The GI50 (HCT-116) was 3030 nM, the GI50 (ACHN) was 3.79 µM and the GI50 [8] was 1560 nM. It also gave a GI50 (SK-MEL-2) of 3.04 µM, a GI50 (HOP-62) of 5.32 µM and a GI50 (SW-620) of 3320 nM. For the same compound, the GI50 (T47D) was 4.11 µM, the GI50 (PC-3) was 3.68 µM and the GI50 (RPMI-8226) was 1880 nM. It also gave a GI50 (MDA-MB-435) of 2780 nM, a GI50 (HT-29) of 3010 nM and a GI50 [9] of 6.13 µM. For the same compound, the GI50 (CAKI-1) was 2800 nM, the GI50 [10] was 2440 nM and the GI50 [11] was 1730 nM. The GI50 (SK-MEL-5) was 2660 nM, the GI50 (NCI-H460) was 2790 nM and the GI50 (SNB-19) was 2850 nM.
